Experimental data as given in ChEMBL document CHEMBL1147092, “Pharmacokinetic/pharmacodynamic factors influencing emergence of resistance to linezolid in an in vitro model” (Antimicrob Agents Chemother, 2007).
Converted amounts (≈) assume the structure as drawn.

Assays:
[1] = tested on: Staphylococcus aureus; assay: Bactericidal activity against methicillin-resistant Staphylococcus aureus ATCC 43300 assessed as reduction of CFU using in vitro PK/PD model with human dosage regimen 600 mg every 12 hrs after 24 hrs; format: functional
Procedure, shortened: (§1)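 Flow-through central chamber of BHI broth at 37°C, with pumped clearance set for a 5-h half-life (volume of distribution 290 ml). Exponential-phase inoculum was 10^6 CFU/ml, in duplicate, with growth controls. Samples taken 0–72 h were diluted in saline, plated on nutrient agar and incubated 37°C for 24 h; quantification limit 50 CFU/ml. Drug levels were checked by HPLC. Reduction is the log10 CFU/ml fall.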

[2] = tested on: Staphylococcus aureus; assay: Antibacterial activity against methicillin-resistant Staphylococcus aureus ATCC 43300 using in vitro PK/PD model with 120 mg/24 hr continuous infusion simulated regimen after 72 hrs; format: functional; details: ATCC 43300, 72 h
[3] = Half life for simulated intermittent-dosage regimen at 600 mg every 12 hrs using in vitro PK/PD model
[4] = tested on: Enterococcus faecium; assay: Bactericidal activity against vancomycin-resistant Enterococcus faecium ATCC 700221 assessed as reduction of CFU using in vitro PK/PD model with human dosage regimen 600 mg every 12 hrs at 24 hrs; format: functional; procedure, shortened: as §1
[5] = tested on: Enterococcus faecium; assay: Area under population analysis profile for vancomycin-resistant Enterococcus faecium ATCC 700221 using in vitro PK/PD model relative to growth control with 120 mg/24 hrs continuous infusion regimen after 72 hrs; format: functional
Procedure, shortened: (§2)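 Bacteria recovered after 72 h of a 2.0-μg/ml continuous infusion in a flow-through BHI model (duplicates). 50 μl of a 0.5 McFarland suspension or dilutions were spiral-plated on BHI agar with linezolid 0–5 μg/ml and incubated 35°C for 48 h; counting limit 20 CFU/ml. Area under the log10 CFU/ml vs concentration curve (trapezoidal) is compared with the 72-h growth control.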

[6] = tested on: Staphylococcus aureus; assay: Bactericidal activity against heteroresistant vancomycin-intermediate Staphylococcus aureus Mu3 assessed as reduction of CFU using in vitro PK/PD model with human dosage regimen 600 mg every 12 hrs after 24 hrs; format: functional; procedure, shortened: as §1
[7] = tested on: Enterococcus faecium; assay: Bactericidal activity against vancomycin-resistant Enterococcus faecium ATCC 700221 assessed as reduction of CFU using in vitro PK/PD model with 120 mg/24 hr continuous infusion simulated regimen after 48 hrs; format: functional; procedure, shortened: as §1
[8] = tested on: Enterococcus faecium; assay: Antibacterial activity against vancomycin-resistant Enterococcus faecium ATCC 700221 by microdilution method; format: functional
Procedure, shortened: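 Standard broth microdilution in cation-adjusted Mueller-Hinton broth, run in four replicates at baseline. Before testing, the strain was held at −80°C in tryptone soy broth with 20% glycerol and subcultured on horse blood agar for 24 h at 35°C.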

[9] = tested on: Staphylococcus aureus; assay: Bactericidal activity against vancomycin-intermediate Staphylococcus aureus Mu50 assessed as reduction of CFU using in vitro PK/PD model with 120 mg/24 hr continuous infusion simulated regimen after 48 hrs; format: functional
Procedure, shortened: (§3)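 Flow-through in vitro PK/PD model in BHI broth at 37°C, 5-h half-life (Vd 290 ml); exponential-phase inoculum 10^6 CFU/ml, duplicates with growth controls. […] Viable counts by saline dilution, plating on nutrient agar, 37°C 24 h; bactericidal = >3-log10 CFU/ml drop.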

[10] = Half life for simulated intermittent-dosage regimen at 120 mg every 12 hrs using in vitro PK/PD model
[11] = tested on: Staphylococcus aureus; assay: Bactericidal activity against vancomycin-intermediate Staphylococcus aureus Mu50 assessed as reduction of CFU using in vitro PK/PD model with human dosage regimen 600 mg every 12 hrs after 24 hrs; format: functional; procedure, shortened: as §3
[12] = tested on: Staphylococcus aureus; assay: Antibacterial activity against heteroresistant vancomycin-intermediate Staphylococcus aureus Mu3 using in vitro PK/PD model with 120 mg/24 hr continuous infusion simulated regimen after 72 hrs; format: functional; details: Mu3, 72 h
[13] = tested on: Staphylococcus aureus; assay: Area under population analysis profile for heteroresistant vancomycin-intermediate Staphylococcus aureus Mu3 using in vitro PK/PD model relative to growth control with 120 mg/24 hrs continuous infusion regimen after 72 hrs; format: functional; procedure, shortened: as §2
[14] = tested on: Staphylococcus aureus; assay: Area under population analysis profile for methicillin-resistant Staphylococcus aureus using in vitro PK/PD model relative to growth control with 120 mg/24 hrs continuous infusion regimen after 72 hrs; format: functional; procedure, shortened: as §2
[15] = tested on: Staphylococcus aureus; assay: Bactericidal activity against vancomycin-intermediate Staphylococcus aureus Mu50 assessed as reduction of CFU using in vitro PK/PD model with human dosage regimen 120 mg every 12 hrs after 24 hrs; format: functional; procedure, shortened: as §1
[16] = tested on: Staphylococcus aureus; assay: Area under population analysis profile for vancomycin-intermediate Staphylococcus aureus Mu50 using in vitro PK/PD model relative to growth control with 120 mg/24 hrs continuous infusion regimen after 72 hrs; format: functional

For `CC(=O)NC[C@H]1CN(c2ccc(N3CCOCC3)c(F)c2)C(=O)O1` [LINEZOLID], the log10CFU/ml [1] was 3.9, the MIC [2] was ≥ 8 µg/mL and the half-life at 12 h [3] was 5.32 h. It also gave a log10CFU/ml [4] of 3.8, an AUPAP [5] of 40% and a log10CFU/ml [6] of 3.1. The log10CFU/ml [7] was >3, the MIC [8] was 2 µg/mL (≈ 5.93 µM) and the log10CFU/ml [9] was >3. The half-life at 12 h [10] was 5.32 h, the log10CFU/ml [11] was 3.3 and the MIC [12] was ≥ 8 µg/mL. The AUPAP [13] was 70.2%, the AUPAP [14] was 178% and the log10CFU/ml [15] was >3. The AUPAP [16] was 90.2%.
